According to the EternaBench riboswitch data:

Test system: MS2 coat protein
Test: apparent Kd, MS2 coat protein; higher = weaker binding; RNA-MaP array; FMN 200 µM where present
Method in brief: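 Designs were transcribed by stalled E. coli RNA polymerase on Illumina sequencing-chip clusters. They were titrated with SNAP-549-labelled MS2 coat protein from 0.7 or 1.5 nM, doubling to 3 µM, in 100 mM Tris-HCl pH 7.5, 80 mM KCl, 4 mM MgCl2, BSA, DTT, yeast tRNA and Tween-20, without and then with constant ligand. The apparent Kd is the median of filtered per-cluster fits after normalisation of green signal to red-channel RNA signal and control-cluster median Fmax.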

[1] = designed as: OFF switch for flavin mononucleotide, no ligand
[2] = ligand present: flavin mononucleotide, designed as: OFF switch for flavin mononucleotide
[3] = designed as: ON switch for flavin mononucleotide, no ligand
[4] = ligand present: flavin mononucleotide, designed as: ON switch for flavin mononucleotide

Sequence | apparent Kd [1] | apparent Kd [2] | apparent Kd [3] | apparent Kd [4]
GGUAUGCAGCAGGAUAUCCAUCCGCGGUAUGGUGGAGAAGGGCUGACAUGAGGAUCACCCAUGUGCGUCCUAGG | 32.8 nM | 87.6 nM |  | 
CCGAUGAUAGGACAGGAUAUGACUGUCGUCACAUGAGGAUCACCCAUGUCCCGGCAAUGCCACCGUUAGAAGGGUCCCAUCUCGG |  |  | 19.1 nM | 16.3 nM
CACCGUUACAGAGGAUAUGACACAUGAGGAUCACCCAUGUAAUAAAUGAGAAUUUCGAAUGUAACUCAGAAGGCUGGAAUCGGC | 30.5 nM | 52.8 nM |  | 
GUCGUGUGAGGAUAUGGAUAGACGCAGUGACAGUCAGCGACCUAGAAGGCACAUGAGGAUCACCCAUGUAUGUG | 47.2 nM | 100 nM |  | 
GCACUGGAUGUAGGAUAUCAGGACGAUAAGUCCUGAGAAGGACAUGAGGAUCACCCAUGUGAAUAAACCAGUGCAAAUAAUAUA | 12.5 nM | 32.3 nM |  | 
UUUUUUUUUAGAGGAUAUAUUGUGUGUUAUAUAAUAGAAGGCUAAACAUGUGACAUACACAUGAGGAUCACCCAUGUUUUGUUU |  |  | 31.6 nM | 27 nM
GUUUGACAUGAGGAUCACCCAUGUGAGGAUAUACGAGUAGCUGCUAGGUAGUUAGUAUGUAGAAGGUGCGUGUU | 75.6 nM | 71 nM |  | 
CGCUAAGAGAACUAUUCGAGAAGACAUGAGGAUCACCCAUGUAGAAGGACAACGGAAUAAACGUUGUAGGAUAUACACUUAGCG | 9.36 nM | 8.97 nM |  | 
GGUUUGGGAGGAUAUGGCUUGUUUGACAUGAGGAUCACCCAUGUAAGUGGAUCUUCCGGGCCAGAAGGCUCGGGCC | 104 nM | 188 nM |  | 
ACAUGAGGAUCACCCAUGUGGAGUGAAGAAGGUGGUUACUUAAGACUCUUCCAUGUACUUAGGACUGAGGAUAUUCUAAUAUUU |  |  | 53.8 nM | 30.5 nM
CUUGUGUUAGGAUAUGCGCCCUGAAGUGGCAGGGCCAGAGAGCAGAAGGGACAUGAGGAUCACCCAUGUGUGAC | 84.3 nM | 127 nM |  | 
UAGAAGUCAGGAUAUCCUGCUCGUCACUUGCGUGAUGAGUAGGAGAAGGGACAUGAGGAUCACCCAUGUAAAGA | 53.8 nM | 53.4 nM |  | 
CCUCUACAUGAGGAUCACCCAUGUCAGGAUAUCGUGUGUUUUUUUUCGGCCGCGCGUGCGAGAAGGGACGUCUU | 31.9 nM | 32 nM |  | 
GUCGAAACCAUACUGGUCGACGGUCAGGAUAUACAUGAGGAUCACCCAUGUGCUAUUGAUACUAUGUAGAAGGGACCCACCGCA | 15.2 nM |  |  | 
UAUUUAUAAUAUAUUAACAUGAGGAUCACCCAUGUCGCUAGACAGGAUAUAUUUUAUUUUUUUAAGUAGAAGGGUCAUAUAUUU |  |  | 68 nM | 85.9 nM
ACUGGGCGCCAACCCAUGUCUAUGGAGGAUAUUACUGCCGGUAUCUCACAUGAGGAUCACCCAUGUAAGAAGGCCAUAAGCACA | 34.3 nM | 176 nM |  | 
CAGUCUACAGGAUAUACAUGAGGAUCACCCAUGUUUAUCAACUUUCAGUAAUCCAUAUGUAGAAGGGUAGACUG | 23.9 nM | 79.1 nM |  | 
GUAGCAUGCCAAGGAUAUUCAUAUAGUAGGCAAACAUGAGGAUCACCCAUGUAGUGAGAGCCCUGGGAGAAGGUGGGAUGCUAC |  |  | 17.9 nM | 16.1 nM
GUAUAUAGUGUGAGGAUAUGCUGGUCCUUGGAUCAGCAGAAGGCACAUGAGGAUCACCCAUGUAGUUUAUUUUG | 18.4 nM | 65.7 nM |  | 
GGGACUCUAGAAGAGCUGUCGACAUAGGAUAUGAUGUGCGACAUGAGGAUCACCCAUGUAACGAAUUAGAAGGGUGUAGGCAUG |  |  | 228 nM | 114 nM
UUAUGUUUACAAGGAUAUCAAUUAUUUAUACUUCCUACAUGAGGAUCACCCAUGUUUUUAUAUUUUGAGAAGGUGUAAUGUCGG |  |  | 38.5 nM | 35.4 nM
UGAUAACAUGUAGGAUAUCCAGCAUUGACCAUCGGAGAAGGACAUGAGGAUCACCCAUGUACCGAUACAAUGGGAUAAGGGAAU | 16.1 nM | 18.6 nM |  | 
GUGGUGCAUAUACGUGGAUGUACAUGAGGAUCACCCAUGUAAGAGGAUAUGCGGAUACUAGCUCAGCAGAAGGCUUACAAAUGA | 30.3 nM | 240 nM |  | 
CGACAAGUCGUAGGAUAUGGUGAUGUACAUGAGGAUCACCCAUGUCCGUCUUCUCUCACAAGAUGCCAGAAGGGCGACUUCCGG |  |  | 676 nM | 404 nM
GGAUAUGACAGAGGAUAUACGUGCUAGAGAUACUAGCAAAAUUUCCUCACAUGAGGAUCACCCAUGUAGAAGGCUGUCCUAUCG | 16.3 nM | 275 nM |  | 
GCUAGGCAUGUCAGGAUAUGCUGAACCUUGGUUCAGCAGAAGGGACAUGAGGAUCACCCAUGUGCCAACCUAGC | 57.4 nM | 613 nM |  | 
GUCAGCUCGUGAGGAUAUACAACACUGCUUCGGCAGUGUAUUAAGAUCACAUGAGGAUCACCCAUGUAGAAGGGACGAGCUGAU | 11.8 nM | 20.7 nM |  | 
GACGUACAUGAGGAUCACCCAUGUACAGACGUACAAGGAUAUGUGUGGAAACCGUACUAUACAGAAGGUGUUUGUC |  |  | 15.7 nM | 15 nM

Sequence | apparent Kd [1] | apparent Kd [2] | apparent Kd [3] | apparent Kd [4]
UUCGAGUUGCAAGGAUAUCUUAUUUAGAUUUUAAGAGAAGGUGCUUCACAGCUACAUGAGGAUCACCCAUGUCUUUCUUCUUAU |  |  | 29.7 nM | 23.7 nM
GGAUGACAAAGUCAUCCAAAUCGAACAUGAGGAUCACCCAUGUAGGAUAUGCUACACAAAGUGUAGCAGAAGGACAUGUGCUUU | 42.2 nM | 258 nM |  | 
AAAAAGUCAGGAUAUGUCAAAAGUCACAAAAGUGACAAAAGACAGAAGGGACAUGAGGAUCACCCAUGUAAAAA | 29 nM | 46.4 nM |  | 
CCCUGAGAUUGGUUAAUUGGCUGAUAGGAUAUCCUCGGACAUGAGGAUCACCCAUGUUAACUAUUGGAGAAGGGUCAGCGAAAG |  |  | 607 nM | 90.2 nM
AUAGGACGAAACAUGAGGAUCACCCAUGUGUUAUAAUUAAUAUAGGAUAUGUUUAUACUUUUUGGGCAGAAGGAUGAUAAUGCU |  |  | 16.6 nM | 14.7 nM
CCAUGUCUAUGAGGAUAUCCGAAUUAGCGUUUGACAACGAUGAGUUCUCCAGGAGAAGGCAUGGACAUGAGGAUCACCCAUGUA | 29.6 nM | 75.5 nM |  | 
AAACAAGAAGGAUAUACAUUAUCGGAUCUUCCGGCAAUGCCACAUGAGGAUCACCCAUGUAGAAGGUCUAAAUU | 12.3 nM | 18.9 nM |  | 
GCUAGUAUUGCAGGAUAUUGAGAAUAAUUAUUCCAAGAAGGGCAUAACAUGAGGAUCACCCAUGUAUUCCUUAGUGAUACUAGC | 4.39 nM | 4.44 nM |  | 
CAUGUCCUCACAGGAUAUGCACCACUUUGUGGUGCAGAAGGGUGGAAACAUGAGGAUCACCCAUGUGGACAUGAUAUAUUUAAG |  |  | 142 nM | 24.8 nM
GCCAUCACAUGAGGAUAUGCUCCCGUUUCGGGAGCAGAAGGCGUGUCAUAAGACAUGAGGAUCACCCAUGUAGUUAAGAUGGCA |  |  | 399 nM | 12.7 nM
GGGCCCGGUGUGAGGAUAUGCUCGGGUAAACUCGGGCAGAAGGCACAUGAGGAUCACCCAUGUAAGCCGGGCCC | 13.8 nM | 14.6 nM |  | 
AGCUAAAACGAAGGAUAUACUGACAUGAGGAUCACCCAUGUCUACAUGAUUUAUUGUGAUCACAUGUAGAAGGUCGUACUAACA |  |  | 74.4 nM | 27.7 nM
GGAUAGUGAGGAUAUGCAUACGGUGUAAGUCCCAGAUCGAAACAUGAGGAUCACCCAUGUAGAAGGCGCAAAAC | 23.6 nM | 75.5 nM |  | 
AAUCCACAUGAGGAUCACCCAUGUCAGGAUAUCGCGCGCGCGUUUUCGGUCUUGCGCGCGAGAAGGGACGGCUG | 26.2 nM | 46 nM |  | 
GUCUGAUUGUAGAAGGUACUUAAUACUCAUGUAACAUGAGGAUCACCCAUGUAUCAUCAAUAUUGUAAGGAUAUACAAAUCUCA |  |  | 150 nM | 28.4 nM
UUGGACGUCGUAGGAUAUGUAGGAUAUUCCUACAUGAGGAUCACCCAUGUUGAAAUGGAAGAAGGACAGAAGGACGAUGUCCAU |  |  | 56.9 nM | 11.8 nM
ACUGGUGCAGGAUAUGCAAUCGUGCUUCGGCACGUAAGAUCACAUGAGGAUCACCCAUGUAGAAGGGCACCAGU | 20.3 nM | 65.7 nM |  | 
CGAUAUUAUGCAGGAUAUCUUUCUUGAAUGAGGAGAGAAGGGCAUAGGGAGACAUAAGCCUUAUUACAUGAGGAUCACCCAUGU | 10.9 nM | 9.5 nM |  | 
GGAUAGGACAGAGGAUAUUCGUGCUAGAGAUACUAGCAAAAUUUCCUCACAUGAGGAUCACCCAUGUAGAAGGCUGUCCUAUCG | 5.37 nM | 10.3 nM |  | 
CACGGUGAUGUAGGAUAUAUGCUGGAAUACAGCAUAGAAGGACAUGAGGAUCACCCAUGUAAAGUGUCUCCAAAUAACACCGUG | 31.1 nM | 77 nM |  | 
ACAUGAGGAUCACCCAUGUAUUACAUGGUUUAGUUUAUUAACAGAAGGCGAAAUUACCACUUUUUCGAGGAUAUGUAUUCUAUA | 71 nM | 64.2 nM |  | 
UUGGUCGUCGUAGGAUAUGUAGGAUAUUCCUACAUGAGGAUCACCCAUGUUGACAUGGAAGAAGGACAGAAGGACGAUGUCCAU |  |  | 447 nM | 5.71 nM
UUGGUUGUCGUAGGAUAUGUAGGAUAUUCCUACAUGAGGAUCACCCAUGUUCGCAUGGAAGAAGGACGGAAGGACGAUGACCAU |  |  | 317 nM | 109 nM
GAUAGGACAGAGAAGGUACGUGCUAGAGAUACUAGCAAAAUACCUCAACAUGAGGAUCACCCAUGUAAGGAUAUCUGUCCUAUC | 5.7 nM | 6.19 nM |  | 
AUACCUUAUGAGAAGGCGAUUAUGAAACAUGAUCGAGGAUAUCAUGUAAACAUGAGGAUCACCCAUGUAUGGGUAUUAUGGUAC |  |  | 50 nM | 11.6 nM
GACUUGUAAGGAUAUCGUGCAAGUUUCAAAAGAGGCUUGUGCGAGAAGGUACAUGAGGAUCACCCAUGUAGGUU | 27 nM | 56.6 nM |  | 
GGGACACAUGAGGAUCACCCAUGUGAGGAUAUGUUAGUUUCGGCCAAAGCCGAAAUUAACAGAAGGCACAUACC | 36.7 nM | 49 nM |  | 
